Measured values as given in ChEMBL document CHEMBL1121389, “Mono- and diaryl-2-quinuclidinylcarbinols with local anesthetic and antiarrhythmic activity” (1980).

Experiments:
Canis familiaris [1] = species on record: Canis familiaris; test: Concentration required to reverse ouabain induced arrhythmia in dogs; format: functional, Canis lupus familiaris
Procedure, shortened: (§1)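 Dogs anesthetized with pentobarbital 35 mg/kg. Ouabain given iv at 40 μg/kg, then 20 μg/kg 30 min later, then 10 μg/kg every 15 min until ventricular tachycardia persisted. About 20 min after the last ouabain dose, compound given iv over 3 min, starting at 5 mg/kg. Further 5 or 10 mg/kg doses given at 15-min intervals, up to 15 or 20 mg/kg, until sinus rhythm returned. Dogs observed 2 h.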

Canis familiaris [2] = test: Heart rate of the dog was measured after ouabain administration to dogs; format: functional, Canis lupus familiaris; procedure, shortened: as §1
Canis familiaris [3] = species on record: Canis familiaris; test: Concentration of ouabain required to induce arrhythmia in dogs; format: functional, Canis lupus familiaris; procedure, shortened: as §1
Canis familiaris [4] = species on record: Canis familiaris; test: Number of dogs used ouabain induced arrhythmia; format: functional, Canis lupus familiaris; procedure, shortened: as §1
Canis familiaris [5] = species on record: Canis familiaris; test: Duration of the reversal of ouabain induced arrhythmia was measured; format: functional, Canis lupus familiaris; procedure, shortened: as §1
Canis familiaris [6] = test: Heart rate of the dog was measured after drug administration to dogs; format: functional, Canis lupus familiaris; procedure, shortened: as §1
Canis familiaris [7] = species on record: Canis familiaris; test: Number of dogs reverted ouabain induced arrhythmia; format: functional, Canis lupus familiaris; procedure, shortened: as §1
Cavia porcellus = test: Local anesthetic activity using modification of the guinea pig intracutaneous wheal method.; format: functional
Procedure, shortened: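 Guinea pigs, four per test. Each animal received four intracutaneous injections: propranolol standard at 0.6 and 0.2%, test high dose 0.6-2% and low dose 0.2-0.67%. Wheals marked. Skin pricked with a 23-gauge needle six times inside and six times outside the wheal every 5 min up to 30 min. Activity expressed relative to propranolol with 95% confidence limits.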

Canis familiaris [8] = species on record: Canis familiaris; test: Number of dogs reverted in ouabain induced arrhythmia; format: functional, Canis lupus familiaris; procedure, shortened: as §1
Canis familiaris [9] = species on record: Canis familiaris; test: Number of dogs used in ouabain induced arrhythmia; format: functional, Canis lupus familiaris; procedure, shortened: as §1

## COc1ccc(Br)cc1C(O)(c1cc(Br)ccc1OC)C1CC2CCN1CC2 (stereo not drawn)
Canis familiaris [1]
  Dose: 10 mg/kg
Canis familiaris [2]
  Heart rate: 210 min⁻¹
Canis familiaris [3]
  Ouabain: 70 µg/kg
Canis familiaris [4]
  No. of dogs used: 1
Canis familiaris [5]
  Duration of reversal: >120 min
Canis familiaris [6]
  Heart rate: 162 min⁻¹
Canis familiaris [7]
  No. of dogs reverted: 1
Cavia porcellus
  Activity: 0.92

## COc1ccc(C(O)(c2ccc(OC)cc2)C2CC3CCN2CC3)cc1 (stereo not drawn)
Canis familiaris [1]
  Dose: 5 mg/kg
Canis familiaris [2]
  Heart rate: 240 min⁻¹
Canis familiaris [3]
  Ouabain: 60 µg/kg
Canis familiaris [4]
  No. of dogs used: 1
Canis familiaris [5]
  Duration of reversal: 14 min
Canis familiaris [6]
  Heart rate: 168 min⁻¹
Canis familiaris [7]
  No. of dogs reverted: 1
Cavia porcellus
  Activity: 0.54

## OC(c1ccco1)(c1ccco1)C1CC2CCN1CC2 (stereo not drawn)
Canis familiaris [1]
  Dose: 15 mg/kg
Canis familiaris [2]
  Heart rate: 240 min⁻¹
Canis familiaris [3]
  Ouabain: 70 µg/kg
Canis familiaris [4]
  No. of dogs used: 1
Canis familiaris [5]
  Duration of reversal: >120 min
Canis familiaris [6]
  Heart rate: 180 min⁻¹
Canis familiaris [7]
  No. of dogs reverted: 1
Cavia porcellus
  Activity: 0.27

## COc1ccc([C@](O)(c2cc(Br)ccc2OC)C2CC3CCN2CC3)cc1 (stereo partly drawn)
Canis familiaris [1]
  Dose: 15 mg/kg
Canis familiaris [2]
  Heart rate: 180 min⁻¹
Canis familiaris [3]
  Ouabain: 100 µg/kg
Canis familiaris [4]
  No. of dogs used: 1
Canis familiaris [5]
  Duration of reversal: 0 min
Canis familiaris [6]
  Heart rate: 160 min⁻¹
Canis familiaris [7]
  No. of dogs reverted: 0
Cavia porcellus
  Activity: 1.2

## OC(c1ccccc1)(c1ccccc1)C1CC2CCN1CC2 (stereo not drawn)
Canis familiaris [1]
  Dose: 5 mg/kg
Canis familiaris [2]
  Heart rate: 228 min⁻¹
Canis familiaris [3]
  Ouabain: 70 µg/kg
Canis familiaris [4]
  No. of dogs used: 2
Canis familiaris [5]
  Duration of reversal: >120 min
Canis familiaris [6]
  Heart rate: 186 min⁻¹
Canis familiaris [7]
  No. of dogs reverted: 2
Cavia porcellus
  Activity: 0.85

## OC(c1ccccc1)(c1nccs1)C1CC2CCN1CC2 (stereo not drawn)
Canis familiaris [1]
  Dose: 6.4 mg/kg
Canis familiaris [2]
  Heart rate: 207 min⁻¹
Canis familiaris [3]
  Ouabain: 75 µg/kg
Canis familiaris [4]
  No. of dogs used: 2
Canis familiaris [5]
  Duration of reversal: >120 min
Canis familiaris [6]
  Heart rate: 150 min⁻¹
Canis familiaris [7]
  No. of dogs reverted: 1
Cavia porcellus
  Activity: 0.25

## O[C@H](c1ccccc1)[C@@H]1CC2CCN1CC2 (relative stereo)
Cavia porcellus
  Activity: 0.25

## Cn1ccnc1[C@@H](O)[C@@H]1CC2CCN1CC2 (relative stereo)
Cavia porcellus
  Activity: 0.61

## O[C@H](c1ccncc1)[C@@H]1CC2CCN1CC2 (relative stereo)
Cavia porcellus
  Activity: 0.08

## O[C@H](c1ccc(Cl)cc1)[C@@H]1CC2CCN1CC2 (relative stereo)
Canis familiaris [1]
  Dose: 15 mg/kg
Canis familiaris [2]
  Heart rate: 222 min⁻¹
Canis familiaris [3]
  Ouabain: 70 µg/kg
Canis familiaris [4]
  No. of dogs used: 1
Canis familiaris [5]
  Duration of reversal: 0 min
Canis familiaris [6]
  Heart rate: 160 min⁻¹
Canis familiaris [7]
  No. of dogs reverted: 0
Cavia porcellus
  Activity: 0.43

## Cc1ccc([C@@H](O)[C@@H]2CC3CCN2CC3)cc1 (relative stereo)
Cavia porcellus
  Activity: 0.23

## CC(C)(C)[C@@H](O)[C@@H]1CC2CCN1CC2 (relative stereo)
Cavia porcellus
  Activity: 0.13

## O[C@H](c1ccco1)[C@@H]1CC2CCN1CC2 (relative stereo)
Cavia porcellus
  Activity: 0.09

## O[C@H](C1=C2C=CC=CC(=CC=C1)C2)[C@@H]1CC2CCN1CC2 (relative stereo)
Canis familiaris [1]
  Dose: 15 mg/kg
Canis familiaris [2]
  Heart rate: 216 min⁻¹
Canis familiaris [3]
  Ouabain: 70 µg/kg
Canis familiaris [8]
  No. of dogs reverted: 1
Canis familiaris [5]
  Duration of reversal: >120 min
Canis familiaris [6]
  Heart rate: 156 min⁻¹
Canis familiaris [9]
  No. of dogs used: 1
Cavia porcellus
  Activity: 0.99

## O[C@@H](c1ccccc1)[C@@H]1CC2CCN1CC2 (relative stereo)
Cavia porcellus
  Activity: 0.18

## O[C@H](c1nccs1)[C@@H]1CC2CCN1CC2 (single isomer, unassigned)
Cavia porcellus
  Activity: 0.8

## Cc1ccc(C(O)(c2ccc(C)cc2)C2CC3CCN2CC3)cc1 (stereo in doubt; 21)
Canis familiaris [1]
  Dose: 11.7 mg/kg
Canis familiaris [2]
  Heart rate: 220 min⁻¹
Canis familiaris [3]
  Ouabain: 83 µg/kg
Canis familiaris [4]
  No. of dogs used: 3
Canis familiaris [5]
  Duration of reversal: 85 min
Canis familiaris [6]
  Heart rate: 134 min⁻¹
Canis familiaris [7]
  No. of dogs reverted: 3
Cavia porcellus
  Activity: 0.86

## CCN(CC)CC(=O)Nc1c(C)cccc1C [LIDOCAINE]
Canis familiaris [1]
  Dose: 5 mg/kg
Canis familiaris [2]
  Heart rate: 223 min⁻¹
Canis familiaris [3]
  Ouabain: 74 µg/kg
Canis familiaris [4]
  No. of dogs used: 5
Canis familiaris [5]
  Duration of reversal: 51 min
Canis familiaris [6]
  Heart rate: 169 min⁻¹
Canis familiaris [7]
  No. of dogs reverted: 5
Cavia porcellus
  Activity: 0.66

## CC(C)NCC(O)COc1cccc2ccccc12 (stereo not drawn) [PROPRANOLOL]
Canis familiaris [1]
  Dose: 5 mg/kg
Canis familiaris [2]
  Heart rate: 211 min⁻¹
Canis familiaris [3]
  Ouabain: 72 µg/kg
Canis familiaris [4]
  No. of dogs used: 5
Canis familiaris [5]
  Duration of reversal: 80 min
Canis familiaris [6]
  Heart rate: 138 min⁻¹
Canis familiaris [7]
  No. of dogs reverted: 5

## C=C[C@H]1CN2CC[C@H]1C[C@@H]2[C@@H](O)c1ccnc2ccc(OC)cc12 [QUINIDINE]
Canis familiaris [1]
  Dose: 9 mg/kg
Canis familiaris [2]
  Heart rate: 211 min⁻¹
Canis familiaris [3]
  Ouabain: 59 µg/kg
Canis familiaris [4]
  No. of dogs used: 13
Canis familiaris [5]
  Duration of reversal: 31 min
Canis familiaris [6]
  Heart rate: 170 min⁻¹
Canis familiaris [7]
  No. of dogs reverted: 10
Cavia porcellus
  Activity: 1.15
